Test results: PMC10442107 (Hepatology (Baltimore, Md.), 2023)
Read-outs that look alike come from different tables or passages of the source. Values belong to the molecule of their own block, whether it stands above or below them.

Columns and labels:
[1] = compared with levels in BDL mice of the current study; cited from earlier work
ileal ASBT = target: T1, ileal ASBT (Mus musculus, UniProt P70172); test: Pharmacodynamic study in normal wild-type C57BL/6N mice; format: in vivo
T1 sequence (P70172 1-348): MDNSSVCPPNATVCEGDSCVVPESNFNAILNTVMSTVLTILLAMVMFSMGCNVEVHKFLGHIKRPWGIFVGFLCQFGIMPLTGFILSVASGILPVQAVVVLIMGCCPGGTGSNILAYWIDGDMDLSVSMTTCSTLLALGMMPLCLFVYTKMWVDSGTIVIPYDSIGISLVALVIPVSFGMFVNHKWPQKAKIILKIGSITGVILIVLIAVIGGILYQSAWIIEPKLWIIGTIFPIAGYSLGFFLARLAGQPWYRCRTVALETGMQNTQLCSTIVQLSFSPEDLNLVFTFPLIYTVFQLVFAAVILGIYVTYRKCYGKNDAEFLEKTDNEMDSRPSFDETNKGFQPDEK
Method in brief: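 Adult C57BL/6N mice (13–14 weeks) were gavaged daily for 8 days with the test compound at 3 or 10 mg/kg/d or with vehicle (0.5% CMC + 0.1% Tween 80). Feces were collected between days 6 and 7 and urine 2 h after the day-8 terminal dose. Total bile acids were measured with commercial kits and compared with vehicle by 1-way ANOVA with Dunnett post hoc test.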

BDL mice = test: Bile duct ligation; format: in vivo, mouse; conditions: 3 mg/kg/d
Method in brief: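 Male mice on a C57BL/6J background, age-matched, underwent bile duct ligation. Oral gavage dosing started 3 days after surgery and continued once daily for 11 days, with the comparator ASBT inhibitor at 3 mg/kg. Blood for serum biochemistry was taken by cardiac puncture at sacrifice. RNAseq was run on RNA from terminal liver samples (15 mg fresh tissue).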

[2] = Oral pharmacokinetic profile of A3907 and A3309 in BDL mice; format: in vivo, mouse
Method in brief: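 Adult male C57BL/6 mice with bile duct ligation received the test compound or a gut-restricted ASBT inhibitor by mouth at 3 or 10 mg/kg once daily for 7 days. Plasma exposure was profiled and set against normal wild-type mice dosed under the same conditions.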

Mdr2 −/− mice = conditions: cited from earlier work
[3] = pediatric, cited from earlier work
[4] = 11 days, A3907 vs A3309 comparison
[5] = progressive familial intrahepatic cholestasis

urine BA levels (ileal ASBT; normal mice, oral 3 and 10 mg/kg/d, 2 hours after dose on day 8): did not change | fecal BA levels (ileal ASBT; normal nonfasted mice, oral 3 and 10 mg/kg/d once daily for 7 days, vs vehicle): significant elevation of fecal BA levels | serum levels compared with A3907 ([2]; BDL mice, 3 or 10 mg/kg oral daily): significantly lower than A3907 | plasma exposure in BDL mice relative to normal WT mice ([2]; same experimental conditions, WT data not shown): ~ 6 fold
Compound: CCCCC1(CCCC)CN(c2ccccc2)c2cc(SC)c(OCC(=O)N[C@@H](C(=O)NCC(=O)O)c3ccccc3)cc2S(=O)(=O)C1 [A3309]
systemic exposure in humans at the therapeutically relevant dose [1]: several-fold lower than levels demonstrating signs of efficacy in BDL mice | serum and biliary BAs levels (BDL mice; [4]): attenuated BA levels in a nonsignificant fashion | urinary BA excretion (BDL mice; [4]): induced urinary BA excretion to some extent | number of dysregulated hepatic genes normalized (BDL mice; liver RNAseq, of 5790 DEGs vs sham): 15

Compound: CCCCC1(CCCC)CN(c2ccccc2)c2cc(SC)c(OCC(=O)N[C@@H](C(=O)N[C@@H](CC)C(=O)O)c3ccc(O)cc3)cc2S(=O)(=O)N1 [A4250, odevixibat]
BA levels in serum and bile (Mdr2 −/− mice): reduced | cholestatic liver disease (Mdr2 −/− mice): improved | BA load [3, 5]: reduced | pruritus [3, 5]: decreased

Compound: CCCCC1(CCCC)CS(=O)(=O)c2ccc(N(C)C)cc2[C@@H](c2ccc(OCCCC[N+]34CCN(CC3)CC4)cc2)[C@H]1O [SC-435]
BA levels in serum and bile (Mdr2 −/− mice): reduced | cholestatic liver disease (Mdr2 −/− mice): improved

Compound: CCCCC1(CCCC)CS(=O)(=O)c2ccc(N(C)C)cc2[C@@H](c2ccc(OCc3ccc(C[N+]45CCN(CC4)CC5)cc3)cc2)[C@H]1O [maralixibat]
BA load ([3]; Alagille syndrome): reduced | pruritus ([3]; Alagille syndrome): decreased
